Laboratory results: ChEMBL document CHEMBL4732121, “Imidazo[1,2-a]quinoxalines for melanoma treatment with original mechanism of action” (Eur J Med Chem, 2021)
The source made the active and inactive calls. No cut-off for these calls is given here.

Legend:
[1] = test system: A-375; test: Antiproliferative activity against human A-375 cells assessed as reduction in cell viability measured after 96 hrs by MTT assay; assay type: functional, cell-based; details: Homo sapiens, A-375, 96 h
In short: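 A375 cells in RPMI-1640 with 10% heat-inactivated FBS, 2 mM L-glutamine and antibiotics, 37°C, 5% CO₂. Seeded at 5000 cells/well and attached overnight, then exposed to 10⁻⁵–3.2.10⁻⁹ M in 0.15% DMSO/medium for 96 h. MTT at 0.5 mg/ml final for 4 h, formazan dissolved in 10% SDS/0.01 M HCl, OD 570 nm. At least three experiments in triplicate; IC50 from sigmoidal dose–response curves.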

[2] = test system: A-375; test: Antitumor activity against human A-375 cells xenografted in Balb/c nude mouse assessed as vascularization at 75 mg/kg, ip administered 3 times a week during first week and twice a week for next 2 weeks measured post last dose by trichrome staining based histopathological analysis; assay type: functional, organism-based; details: time 3.0 weeks
In short: (§1)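 Balb/c nude mice given 10×10^6 A375 cells in PBS subcutaneously in the right flank under isoflurane. Groups of 6-12 allocated on Day 14 at 110-130 mm^3 mean tumor volume; dosed ip for three weeks. Drug in DMSO/Tween 80 (1:1) diluted with saline; vehicle DMSO/Tween 80/saline (1:1:8). Tumors fixed in buffered 3.7% formalin and read blind by a veterinary pathologist after mid-sagittal section.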

[3] = Toxicity in Balb/c nude mouse xenografted with human A-375 cells assessed as effect on liver pathology at 75 mg/kg, ip administered 3 times a week during first week and twice a week for 2 week measured post last dose by pathological analysis; assay type: organism-based; details: in vivo, 504 h, time 3 weeks
In short: (§2)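 Balb/c nude mice inoculated s.c. in right flank with 10×10^6 A375 cells in PBS under isoflurane; dosing started once mean tumor volume reached 110-130 mm3, groups allocated Day 14. IP dosing for three weeks; vehicle DMSO/Tween 80 (vol/vol) plus injectable saline (8 vol), solutions made daily. Body weight followed during treatment; gross pathology at study termination; n = 4 mice per group reported.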

[4] = test system: MeWo; test: Antiproliferative activity against human MeWo cells assessed as reduction in cell viability measured after 96 hrs by MTT assay; assay type: functional, cell-based
[5] = test system: A-375; test: Antitumor activity against human A-375 cells xenografted in Balb/c nude mouse assessed as reduction in tumor size at 75 mg/kg, ip administered 3 times a week during first week and twice a week for 2 week by caliper method relative to control; assay type: functional; set-up: scale not given: the % may be the effect or the level left; details: time 3 weeks; in short: as §1
[6] = test system: A-375; test: Antitumor activity against human A-375 cells xenografted in Balb/c nude mouse assessed as reduction in mitotic index at 25 mg/kg, ip administered 3 times a week for 3 weeks measured post last dose; assay type: functional, organism-based; in short: as §1
[7] = test system: A-375; test: Antitumor activity against human A-375 cells xenografted in Balb/c nude mouse assessed as vascularization at 30 mg/kg, ip administered 5 times a week for 3 weeks measured post last dose by trichrome staining based histopathological analysis; assay type: functional, organism-based; in short: as §1
[8] = Toxicity in Balb/c nude mouse xenografted with human A-375 cells assessed as effect on pancreas pathology at 75 mg/kg, ip administered 3 times a week during first week and twice a week for 2 week measured post last dose by pathological analysis; assay type: organism-based; details: in vivo, 504 h, time 3 weeks; in short: as §2
[9] = test system: A-375; test: Antitumor activity against human A-375 cells xenografted in Balb/c nude mouse assessed as reduction in tumor size at 30 mg/kg, ip administered 5 times a week for 3 weeks by caliper method; assay type: functional, organism-based; in short: as §1
[10] = Inhibition of pig brain tubulin polymerization at 5 uM measured after 45 mins by turbidimetry based spectrophotometric method relative to control; assay type: tissue-based, Sus scrofa; details: 0.75 h
[11] = test system: A-375; test: Antitumor activity against human A-375 cells xenografted in Balb/c nude mouse assessed as change in tumor inflammation at 25 mg/kg, ip administered 3 times a week for 3 weeks measured post last dose by trichrome staining based histopathological analysis; assay type: functional, organism-based; in short: as §1
[12] = Toxicity in Balb/c nude mouse xenografted with human A-375 cells assessed as reduction in body weight at 75 mg/kg, ip administered 3 times a week during first week and twice a week for 2 week; assay type: organism-based; details: in vivo, 504 h, time 3 weeks; in short: as §2
[13] = test system: A-375; test: Antitumor activity against human A-375 cells xenografted in Balb/c nude mouse assessed as reduction in mitotic index at 30 mg/kg, ip administered 5 times a week for 3 weeks measured post last dose; assay type: functional, organism-based; in short: as §1
[14] = test system: A-375; test: Antitumor activity against human A-375 cells xenografted in Balb/c nude mouse assessed as change in tumor stroma at 75 mg/kg, ip administered 3 times a week during first week and twice a week for next 2 weeks measured post last dose by trichrome staining based histopathological analysis; assay type: functional, organism-based; details: time 3.0 weeks; in short: as §1
[15] = Toxicity in Balb/c nude mouse xenografted with human A-375 cells assessed as mortality at 75 mg/kg, ip administered 3 times a week during first week and twice a week for 2 week; assay type: organism-based; details: in vivo, 504 h, time 3 weeks; in short: as §2
[16] = test system: A-375; test: Antitumor activity against human A-375 cells xenografted in Balb/c nude mouse assessed as reduction in cell invasion at 25 mg/kg, ip administered 3 times a week for 3 weeks measured post last dose; assay type: functional, organism-based; in short: as §1
[17] = test system: A-375; test: Antitumor activity against human A-375 cells xenografted in Balb/c nude mouse assessed as vascularization at 25 mg/kg, ip administered 3 times a week for 3 weeks measured post last dose by trichrome staining based histopathological analysis; assay type: functional, organism-based; in short: as §1
[18] = test system: A-375; test: Antitumor activity against human A-375 cells xenografted in Balb/c nude mouse assessed as change in tumor stroma at 30 mg/kg, ip administered 5 times a week for 3 weeks measured post last dose by trichrome staining based histopathological analysis; assay type: functional, organism-based; in short: as §1
[19] = test system: A-375; test: Antitumor activity against human A-375 cells xenografted in Balb/c nude mouse assessed as reduction in cell invasion at 30 mg/kg, ip administered 5 times a week for 3 weeks measured post last dose; assay type: functional, organism-based; in short: as §1
[20] = test system: A-375; test: Antitumor activity against human A-375 cells xenografted in Balb/c nude mouse assessed as reduction in cell invasion at 75 mg/kg, ip administered 3 times a week during first week and twice a week for next 2 weeks measured post last dose; assay type: functional, organism-based; details: time 3.0 weeks; in short: as §1
[21] = Cytotoxicity against human PBMC cells assessed as reduction in cell viability at 0.2 mM measured after 96 hrs by MTT assay; assay type: cell-based; details: 200 µM
[22] = test system: A-375; test: Antitumor activity against human A-375 cells xenografted in Balb/c nude mouse assessed as reduction in tumor weight at 25 mg/kg, ip administered 3 times a week for 3 weeks measured post last dose; assay type: functional, organism-based; in short: as §1
[23] = test system: A-375; test: Antitumor activity against human A-375 cells xenografted in Balb/c nude mouse assessed as reduction in tumor weight at 30 mg/kg, ip administered 5 times a week for 3 weeks measured post last dose; assay type: functional, organism-based; in short: as §1
[24] = test system: A-375; test: Antitumor activity against human A-375 cells xenografted in ip dosed Balb/c nude mouse assessed as reduction in tumor size administered 3 times a week for 3 weeks by caliper method; assay type: functional, organism-based; details: dose 25-75 mg/kg
[25] = test system: A-375; test: Antitumor activity against human A-375 cells xenografted in Balb/c nude mouse assessed as change in tumor stroma at 25 mg/kg, ip administered 3 times a week for 3 weeks measured post last dose by trichrome staining based histopathological analysis; assay type: functional, organism-based; in short: as §1
[26] = test system: IPC-298; test: Antiproliferative activity against human IPC-298 cells assessed as reduction in cell viability measured after 96 hrs by MTT assay; assay type: functional, cell-based; details: IPC-298, 96 h
[27] = Toxicity in Balb/c nude mouse xenografted with human A-375 cells assessed as pathological changes at 30 mg/kg, ip administered 5 times a week for 3 weeks measured post last dose by histopathological analysis; assay type: organism-based; details: in vivo, 504 h
[28] = test system: A-375; test: Antitumor activity against human A-375 cells xenografted in Balb/c nude mouse assessed as change in tumor inflammation at 30 mg/kg, ip administered 5 times a week for 3 weeks measured post last dose by trichrome staining based histopathological analysis; assay type: functional, organism-based; in short: as §1
[29] = Toxicity in Balb/c nude mouse xenografted with human A-375 cells assessed as morbidity at 75 mg/kg, ip administered 3 times a week during first week and twice a week for 2 week; assay type: organism-based; details: in vivo, 504 h, time 3 weeks; in short: as §2
[30] = Toxicity in Balb/c nude mouse xenografted with human A-375 cells assessed as adverse effect at 30 mg/kg, ip administered 5 times a week for 3 weeks; assay type: organism-based; details: in vivo, 504 h
[31] = test system: A-375; test: Antitumor activity against human A-375 cells xenografted in Balb/c nude mouse assessed as reduction in mitotic index at 75 mg/kg, ip administered 3 times a week during first week and twice a week for next 2 weeks measured post last dose; assay type: functional, organism-based; details: time 3.0 weeks; in short: as §1
[32] = test system: A-375; test: Antitumor activity against human A-375 cells xenografted in Balb/c nude mouse assessed as change in tumor inflammation at 75 mg/kg, ip administered 3 times a week during first week and twice a week for next 2 weeks measured post last dose by trichrome staining based histopathological analysis; assay type: functional, organism-based; details: time 3.0 weeks; in short: as §1
[33] = test system: A2058; test: Antiproliferative activity against human A2058 cells assessed as reduction in cell viability measured after 96 hrs by MTT assay; assay type: functional, cell-based; details: A2058, 96 h
[34] = Toxicity in Balb/c nude mouse xenografted with human A-375 cells assessed as effect on spleen pathology at 75 mg/kg, ip administered 3 times a week during first week and twice a week for 2 week measured post last dose by pathological analysis; assay type: organism-based; details: in vivo, 504 h, time 3 weeks; in short: as §2
[35] = Toxicity in Balb/c nude mouse xenografted with human A-375 cells assessed as change in body weight at 30 mg/kg, ip administered 5 times a week for 3 weeks; assay type: organism-based; details: in vivo, 504 h
[36] = test system: A-375; test: Antitumor activity against human A-375 cells xenografted in Balb/c nude mouse assessed as reduction in tumor size at 25 mg/kg, ip administered 3 times a week for 3 weeks by caliper method relative to control; assay type: functional; set-up: scale not given: the % may be the effect or the level left; in short: as §1
[37] = test system: A-375; test: Antitumor activity against human A-375 cells xenografted in ip dosed Balb/c nude mouse assessed as reduction in tumor weight administered 3 times a week for 3 weeks measured post last dose; assay type: functional, organism-based; details: dose 25-75 mg/kg
[38] = Toxicity in Balb/c nude mouse xenografted with human A-375 cells assessed as effect on gut pathology at 75 mg/kg, ip administered 3 times a week during first week and twice a week for 2 week measured post last dose by pathological analysis; assay type: organism-based; details: in vivo, 504 h, time 3 weeks; in short: as §2
[39] = test system: A-375; test: Antitumor activity against human A-375 cells xenografted in Balb/c nude mouse assessed as reduction in tumor weight at 75 mg/kg, ip administered 3 times a week during first week and twice a week for next 2 weeks measured post last dose; assay type: functional, organism-based; details: time 3.0 weeks; in short: as §1

COc1ccc(-c2cnc3c(NCCCCCCNC(=O)OC(C)(C)C)nc4ccccc4n23)cc1OC
IC50 [1]: > 10 µM

COc1ccc(-c2cnc3c(N4CCN(C(=O)OC(C)(C)C)CC4)nc4ccccc4n23)cc1OC
IC50 [1]: > 10 µM

CNc1nc2ccc(C(F)(F)F)cc2n2c(-c3ccc(OC)c(OC)c3)cnc12
IC50 [1]: > 10 µM

Oc1ccc(-c2cnc3c(O)nc4ccccc4n23)cc1O
IC50 [1]: > 10 µM

CNc1nc2ccccc2n2c(-c3ccc(O)c(O)c3)cnc12
Activity [2]: inactive
Activity [3]: Toxic
IC50 [4]: 3 nM
Activity [5]: 80%
Activity [6]: Active
Activity [7]: inactive
Activity [8]: Toxic
Activity [9]: Active
inhibition (INH) [10]: Not Active
Activity [11]: inactive
Activity [12]: Toxic
Activity [13]: Active
Activity [14]: inactive
Activity [15]: Toxic
Activity [16]: Active
Activity [17]: inactive
Activity [18]: inactive
Activity [19]: Active
Activity [20]: Active
Activity [21]: Non-Toxic
Activity [22]: Active
Activity [23]: Active
Activity [24]: Dose-dependent effect
Activity [25]: inactive
IC50 [26]: 40 nM
Activity [27]: Non-Toxic
Activity [28]: inactive
Activity [29]: Toxic
Activity [30]: Non-Toxic
Activity [31]: Active
IC50 [1]: 0.003 µM
Activity [32]: inactive
IC50 [33]: 4 nM
Activity [34]: Toxic
Activity [35]: Non-Toxic
Activity [36]: 50%
Activity [37]: Dose-dependent effect
Activity [38]: Toxic
Activity [39]: Active

CNc1nccn2c(-c3ccc(O)c(O)c3)cnc12
IC50 [1]: > 10 µM

CNc1nc2cc(OC(F)(F)F)ccc2n2c(-c3ccc(OC)c(OC)c3)cnc12
IC50 [1]: 3.49 µM
